Test results as given in ChEMBL document CHEMBL3525939, “Organic cation transporter-mediated renal secretion of ipratropium and tiotropium in rats and humans” (Drug Metab Dispos, 2011).

Assays:
[1] = molecular target: T1, Solute carrier family 22 member 2 (Rattus norvegicus, UniProt Q9R0W2); test: Binding affinity to rat Oct2 assessed as transporter-mediated drug uptake; format: ADME
T1 sequence (Q9R0W2 whole entry): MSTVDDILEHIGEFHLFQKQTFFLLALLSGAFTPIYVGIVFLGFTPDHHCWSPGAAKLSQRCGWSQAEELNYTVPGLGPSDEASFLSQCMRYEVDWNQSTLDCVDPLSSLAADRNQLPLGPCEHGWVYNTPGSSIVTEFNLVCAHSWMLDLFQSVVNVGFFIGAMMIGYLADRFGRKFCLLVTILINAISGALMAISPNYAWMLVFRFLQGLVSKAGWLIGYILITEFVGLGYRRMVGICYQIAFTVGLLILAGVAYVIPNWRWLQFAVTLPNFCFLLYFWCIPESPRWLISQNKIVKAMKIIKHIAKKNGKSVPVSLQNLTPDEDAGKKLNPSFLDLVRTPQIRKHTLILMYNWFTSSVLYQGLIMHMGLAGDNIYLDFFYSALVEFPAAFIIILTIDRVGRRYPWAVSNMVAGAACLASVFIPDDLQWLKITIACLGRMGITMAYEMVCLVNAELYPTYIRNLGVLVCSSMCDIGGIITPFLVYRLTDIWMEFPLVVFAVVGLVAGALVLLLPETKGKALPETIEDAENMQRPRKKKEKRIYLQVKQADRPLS
Summary of the method: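 [3H]ipratropium (10 nM) uptake into HEK293/rOct2 cells over 30 sec at pH 7.4, 37°C, in HEPES-buffered saline transport buffer. Mock-cell uptake subtracted to give transporter-mediated uptake. Cells lysed in Triton X-100, counted by liquid scintillation, normalised to protein. Km and Vmax from non-linear least-squares fit to Michaelis-Menten equation. n = 4, mean ± SEM.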

Kidney [2] = test: Drug uptake in Wistar rat kidney slice at 10 nM at pH 7.4 at 37 degC after 1 min relative to control in presence of 1 mM cimetidine; format: ADME, tissue-based; parameters: interact cpd dose 1 mM; conditions: pH 7.4, 1 min, 0.01 µM
Summary of the method: (§1)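 Rat kidney slices incubated with [3H]ipratropium or [3H]tiotropium (10 nM) for 1 min at 37°C and pH 7.4. Each inhibitor given at 1 mM. Adhering water estimated from [14C]inulin uptake. Uptake expressed as percent of control without inhibitor. Mean ± SEM of 4 slices; significance by Student's t-test, p<0.05.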

Oct2 (Slc22a2) [3] = molecular target: T2, Oct2 (Slc22a2) (Rattus norvegicus, UniProt Q9R0W2); test: Drug uptake in rat Oct2 expressed HEK293 cells at 10 nM at pH 7.4 at 37 degC after 1 min relative to mock cells; format: ADME, cell-based; conditions: HEK293 cells expressing rat Oct2, pH 7.4, read-out: FC
T2 sequence (Q9R0W2 whole entry): T1 sequence (Q9R0W2 whole entry)
Summary of the method: (§2)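 Transfected HEK293 cells (antibiotic-selected; DMEM with 10% FBS) plated at 1 × 10^5 cells/cm2 and used after 2 days. Uptake of [3H]ipratropium or [3H]tiotropium (10 nM) for 1 min at pH 7.4, 37°C, in HEPES-buffered saline. Cells washed ice-cold, lysed in Triton X-100, counted by scintillation, normalised to protein. Uptake compared with vector-only Mock cells. n = 4.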

Kidney [4] = test: Drug uptake in Wistar rat kidney slice at 10 nM at pH 7.4 at 37 degC after 1 min; format: ADME, tissue-based; conditions: pH 7.4, 1 min, 0.01 µM; summary of the method: as §1
Oct1 (Slc22a1) = molecular target: T3, Oct1 (Slc22a1) (Rattus norvegicus, UniProt Q63089); test: Drug uptake in rat Oct1 expressed HEK293 cells at 10 nM at pH 7.4 at 37 degC after 1 min relative to mock cells; format: ADME, cell-based; conditions: HEK293 cells expressing rat Oct1, pH 7.4, read-out: FC; summary of the method: as §2
T3 sequence (Q63089 whole entry): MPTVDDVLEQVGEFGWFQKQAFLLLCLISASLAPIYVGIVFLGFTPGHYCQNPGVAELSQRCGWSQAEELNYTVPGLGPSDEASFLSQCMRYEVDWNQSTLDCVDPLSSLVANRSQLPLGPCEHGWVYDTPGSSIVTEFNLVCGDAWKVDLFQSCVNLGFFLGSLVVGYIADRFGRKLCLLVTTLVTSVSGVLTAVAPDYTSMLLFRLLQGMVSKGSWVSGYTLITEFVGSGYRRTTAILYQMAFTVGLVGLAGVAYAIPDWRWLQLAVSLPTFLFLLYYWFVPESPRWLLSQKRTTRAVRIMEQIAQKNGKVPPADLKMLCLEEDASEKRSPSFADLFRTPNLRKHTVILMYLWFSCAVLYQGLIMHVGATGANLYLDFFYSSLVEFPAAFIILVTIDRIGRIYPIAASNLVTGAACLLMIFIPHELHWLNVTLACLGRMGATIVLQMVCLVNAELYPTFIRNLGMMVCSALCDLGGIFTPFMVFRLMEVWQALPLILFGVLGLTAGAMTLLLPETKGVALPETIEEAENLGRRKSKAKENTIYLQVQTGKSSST

Kidney [5] = test: Drug uptake in Wistar rat kidney slice at 10 nM at pH 7.4 at 37 degC after 1 min relative to control in presence of 1 mM imipramine; format: ADME, tissue-based; parameters: interact cpd dose 1 mM; conditions: pH 7.4, 1 min, 0.01 µM; summary of the method: as §1
Kidney [6] = test: Drug uptake in Wistar rat kidney slice at 10 nM at pH 7.4 at 37 degC after 1 min relative to control in presence of ipratropium; format: ADME, tissue-based; conditions: pH 7.4, 1 min, 0.01 µM; summary of the method: as §1
Kidney [7] = test: Drug uptake in Wistar rat kidney slice at 10 nM at pH 7.4 at 37 degC after 1 min relative to control in presence of 1 mM TEA+; format: ADME, tissue-based; parameters: interact cpd dose 1 mM; conditions: pH 7.4, 1 min, 0.01 µM; summary of the method: as §1
Kidney [8] = test: Drug uptake in Wistar rat kidney slice at 10 nM at pH 7.4 at 37 degC after 1 min relative to control in presence 1 mM MPP+; format: ADME, tissue-based; parameters: interact cpd dose 1 mM; conditions: pH 7.4, 1 min, 0.01 µM; summary of the method: as §1
Kidney [9] = test: Drug uptake in Wistar rat kidney slice at 10 nM at pH 7.4 at 37 degC after 1 min relative to control in presence of 1 mM PAH; format: ADME, tissue-based; parameters: interact cpd dose 1 mM; conditions: pH 7.4, 1 min, 0.01 µM; summary of the method: as §1
Kidney [10] = test: Drug uptake in Wistar rat kidney slice at 10 nM at pH 7.4 at 37 degC after 1 min relative to control in presence of 1 mM estrone 3-sulfate; format: ADME, tissue-based; parameters: interact cpd dose 1 mM; conditions: pH 7.4, 1 min, 0.01 µM; summary of the method: as §1
OCT2 (SLC22A2) [11] = molecular target: T4, OCT2 (SLC22A2) (Homo sapiens, UniProt O15244); test: Drug uptake in human Oct2 expressed HEK293 cells at 10 nM at pH 7.4 at 37 degC after 1 min relative to mock cells; format: ADME, cell-based; conditions: HEK293 cells expressing human Oct2, pH 7.4, read-out: FC; summary of the method: as §2
T4 sequence (O15244 whole entry): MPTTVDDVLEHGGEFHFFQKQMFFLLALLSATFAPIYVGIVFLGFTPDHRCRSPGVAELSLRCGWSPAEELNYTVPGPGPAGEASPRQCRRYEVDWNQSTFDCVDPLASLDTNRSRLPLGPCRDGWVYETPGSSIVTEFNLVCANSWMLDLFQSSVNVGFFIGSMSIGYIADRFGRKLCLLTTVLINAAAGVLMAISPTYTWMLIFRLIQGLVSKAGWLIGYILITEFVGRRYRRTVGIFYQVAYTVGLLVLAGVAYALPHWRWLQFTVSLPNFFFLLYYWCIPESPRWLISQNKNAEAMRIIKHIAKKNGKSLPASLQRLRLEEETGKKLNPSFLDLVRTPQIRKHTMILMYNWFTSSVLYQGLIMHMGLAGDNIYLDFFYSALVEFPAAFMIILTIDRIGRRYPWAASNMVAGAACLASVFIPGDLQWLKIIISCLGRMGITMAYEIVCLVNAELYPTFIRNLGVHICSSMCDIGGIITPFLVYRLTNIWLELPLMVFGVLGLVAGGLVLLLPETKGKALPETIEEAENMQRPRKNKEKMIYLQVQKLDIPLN

Kidney [12] = test: Drug uptake in Wistar rat kidney slice at 10 nM at pH 7.4 at 37 degC after 1 min relative to control in presence of 1 mM quinidine; format: ADME, tissue-based; parameters: interact cpd dose 1 mM; conditions: pH 7.4, 1 min, 0.01 µM; summary of the method: as §1
[13] = substrate: NCCc1ccc(O)c(O)c1; test: cells, lysate or membranes named

## C[n+]1ccc(-c2ccccc2)cc1
[1]
  Km: 17 µM

## C[N+]1(C)[C@@H]2C[C@@H](OC(=O)C(O)(c3cccs3)c3cccs3)C[C@@H]1[C@H]1O[C@H]12.[Br-]
Kidney [2]
  Drug uptake: 54.5%
Oct2 (Slc22a2) [3]
  uptake ratio at 1 min, 0.01 µM: 3
Kidney [4]
  Drug uptake: 100%
Oct1 (Slc22a1)
  uptake ratio at 1 min, 0.01 µM: 8.4
Kidney [5]
  Drug uptake: 36.7%
Kidney [6]
  Drug uptake: 25.6%
Kidney [7]
  Drug uptake: 67.3%
Kidney [8]
  Drug uptake: 39.8%
Kidney [9]
  Drug uptake: 97.4%
Kidney [10]
  Drug uptake: 104%
OCT2 (SLC22A2) [11]
  uptake ratio at 1 min, 0.01 µM: 8.5
Kidney [12]
  Drug uptake: 34.9%

B1: Solute carrier family 22 member 2 (Rattus norvegicus) (protein)
chain: T1 sequence (Q9R0W2 whole entry)
[13]
  Km: 650 µM
